The text below walks through data of ChEMBL document CHEMBL2311335, “Increased hydrophobicity and estrogenic activity of simple phenols with silicon and germanium-containing substituents” (J Med Chem, 2013).

Series [1] is described as follows: Octanol-water partition coefficient, log P of the compound by HPLC analysis.
For series [2], the system named is MCF7. Description: Estrogenic activity in human MCF7 cells assessed as cell proliferation after 7 days by WST-8 assay. The series is classed as functional, cell-based. The method in brief: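 Cells were seeded at 1.2 × 10³ per well in the same medium. Proliferation was read by WST-8 (2 h, absorbance at 450 nm). Viable cell number was plotted against log concentration and EC₅₀ taken from a sigmoidal fit.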
A general note: Tetrazolium dyes change colour on reduction, which living cells bring about.

Series [3] addresses T1, Estrogen receptor (Homo sapiens) (UniProt P03372).
T1 sequence (whole entry): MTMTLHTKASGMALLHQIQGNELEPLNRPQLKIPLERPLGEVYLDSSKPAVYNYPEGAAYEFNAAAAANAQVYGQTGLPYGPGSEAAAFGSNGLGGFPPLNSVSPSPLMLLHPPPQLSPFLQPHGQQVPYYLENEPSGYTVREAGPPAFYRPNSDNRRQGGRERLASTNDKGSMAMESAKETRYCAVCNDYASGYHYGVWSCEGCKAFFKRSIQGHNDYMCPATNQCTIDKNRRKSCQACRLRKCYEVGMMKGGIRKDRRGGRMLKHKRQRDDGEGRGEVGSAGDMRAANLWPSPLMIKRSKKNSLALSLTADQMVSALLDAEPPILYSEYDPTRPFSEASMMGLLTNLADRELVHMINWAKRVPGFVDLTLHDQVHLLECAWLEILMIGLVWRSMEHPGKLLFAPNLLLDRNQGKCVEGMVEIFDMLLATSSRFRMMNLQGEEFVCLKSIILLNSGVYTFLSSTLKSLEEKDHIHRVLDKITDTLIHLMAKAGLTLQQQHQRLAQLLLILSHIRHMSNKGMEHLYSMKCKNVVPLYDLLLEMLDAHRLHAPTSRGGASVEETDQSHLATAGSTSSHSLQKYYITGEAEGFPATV
Description: Displacement of [3H]estradiol from human recombinant ER at 10^-8 to 10^-7 M after 14 to 18 hrs by scintillation counting analysis. The conditions noted are these: in the assay text read “10^-8 to 10^-4 M” for “10^-8 to 10^-7 M”. The method in brief:
(§1)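 Recombinant human ER was diluted in binding buffer (50 mM Tris pH 7.5, 10% glycerol, 0.1 mM BHA, 10 mM mercaptoethanol, 0.5% yeast extract) to 2–4 nM. It was incubated refrigerated for 14–18 h with 10⁻⁸ M [³H]estradiol final and 10⁻⁴–10⁻⁸ M competitor in DMSO. Bound ligand was captured on hydroxylapatite for 15 min at 0 °C, washed three times with Tris pH 7.3, and counted by scintillation. Run in duplicate.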
On the technique in general: Loss of bound radioactivity is the signal in a displacement assay; it reports binding, not function.

The target of series [4] is T1, Estrogen receptor (Homo sapiens). Description: (§2) Agonist activity at ER in human T47D-Kbluc cells at 10^-14 to 10^-7 M after 24 hrs by luciferase reporter gene assay. It counts as cell-based. The method in brief:
(§3)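 After 24 h at 37 °C, compounds were added at 10⁻¹⁴ to 10⁻⁷ M final in 0.1% DMSO final. After a further 24 h, Steady-Glo was added and luminescence read after 5 min.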
A general note: Reporter assays use an easily measured gene product as a stand-in for the process of interest.

A short description of series [5]: Dissociation constant, pKa of the compound.
The test system of series [6] is MCF7. The series can be described thus: Estrogenic activity in human MCF7 cells assessed as cell proliferation at 10^-12 M to 10^-6 M after 7 days by WST-8 assay relative to estradiol. The series is classed as functional.
Series [7] has as its target Estrogen receptor (Homo sapiens) (UniProt P03372). The series can be described thus: (§4) Displacement of [3H]estradiol from human recombinant ER after 14 to 18 hrs by scintillation counting analysis. The method in brief:
as §1

The target is the same in series [8]. Described as §2. It counts as cell-based. The method in brief:
as §3
The source holds these as a separate data set.

Series [9] deals with T1, Estrogen receptor (Homo sapiens). The description is as §4. The method in brief: as §1
This is another data set of the same source.

Active and inactive are the calls of the source. No cut-off for these calls is given here.

The logP is the decadic logarithm of the partition coefficient of the neutral form, usually between octanol and water. By EC50 is commonly meant the concentration needed to bring the measured effect to its halfway point. In turn, “4-Triethylgermylphenol [listing 1 of 2 here]” returned a logP in series [1] of 5.71. The EC50 in the series with MCF7 [2] (mcf7) amounted to 0.0021 µM.
The compound `CC[Si](C)(C)c1ccc(O)cc1` registered a logP in [1] of 4.64. For the same compound, the EC50 in the series with MCF7 [2] (Homo sapiens, MCF7, 168 h) is 0.041 µM.
With `CCC(CC)(CC)c1ccc(O)cc1`, in series [1], the logP stood at 5.03. Further, the inhibition entry in series [3] was “Active”. In addition, in the series on MCF7 [2] (Homo sapiens, MCF7, 168 h), the EC50 is 0.023 µM. The outcome in series [4] was Active.
Broadly, the pKa is the pH at which an ionisable group is half protonated. In series [1], `C[Si](C)(C)c1ccc(O)cc1` had a logP of 4.12. In series [5], this compound had a pKa of 10.1. Also, the EC50 in the series with MCF7 [2] (Homo sapiens, MCF7, 168 h) is 0.063 µM.
In [1], `CCC(C)(C)c1ccc(O)cc1` returned a logP of 4.04. The EC50 in the series on MCF7 [2] (Homo sapiens, MCF7, 168 h) amounted to 0.19 µM.
Regarding “4-Triphenylgermylphenol [listing 1 of 2 here]”, the Emax in the series on MCF7 [6] amounted to 47%.
Consider “4-Triethylgermylphenol [listing 2 of 2 here]”, for which the inhibition entry in series [7] is “Dose-dependent effect”. The outcome in series [8] was Active.
In turn, `Oc1ccc([Si](c2ccccc2)(c2ccccc2)c2ccccc2)cc1` showed a logP in [1] of 6.83. Further, the Emax in the series with MCF7 [6] (MCF7, 168 h) was 29%.
“4-Triphenylgermylphenol [listing 2 of 2 here]” displayed a logP in series [1] of 6.97.
`Oc1ccc(C(c2ccccc2)(c2ccccc2)c2ccccc2)cc1` yielded a logP in [1] of 6.25. The Emax in the series on MCF7 [6] (MCF7, 168 h) was 16%.
Regarding `CC(C)(c1ccccc1)c1ccc(O)cc1`, the log partition coefficient (logP) in series [1] amounted to 4.31. For the same compound, in the series with MCF7 [2] (Homo sapiens, MCF7, 168 h), the EC50 was determined as 0.038 µM.
In the case of `CC(C)(C)c1ccc(O)cc1`, in the series with MCF7 [2] (Homo sapiens, MCF7, 168 h), the EC50 was found to be 0.87 µM.
Compound `C[Si](C)(c1ccccc1)c1ccc(O)cc1` showed a logP in [1] of 4.91. The EC50 in the series on MCF7 [2] (Homo sapiens, MCF7, 168 h) is 0.016 µM.
In series [1], `CC[Si](CC)(CC)c1ccc(O)cc1` gave a logP of 5.69. Besides, in series [9], the inhibition entry is “Dose-dependent effect”. Further, the EC50 with MCF7 [2] (Homo sapiens, MCF7, 168 h) was determined as 0.0034 µM. For the same compound, the outcome in series [4] was Active.
4-Trimethylgermylphenol displayed a logP in series [1] of 4.11. For the same compound, the pKa in series [5] worked out at 10.2. Also, the EC50 with MCF7 [2] (mcf7) was 0.1 µM.
